Laboratory results as given in ChEMBL document CHEMBL2413060, “Synthesis, biological evaluation and molecular docking studies of some pyrimidine derivatives” (2013).
Values after ≈ are worked out from the molar mass of the structure shown.

Assays:
Format in all cases: functional
Staphylococcus aureus [1] = assay: Antibacterial activity against Staphylococcus aureus ATCC 6538P after 24 hrs by two-fold serial dilution method relative to ampicillin
Staphylococcus aureus [2] = assay: Antibacterial activity against Staphylococcus aureus ATCC 6538P after 24 hrs by two-fold serial dilution method
Method in brief: (§1)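 Two-fold serial broth dilution in sterile nutrient broth at 500, 250, 125, 62.5, 31.25, 15.63, 7.82 and 3.91 µg/ml, with dimethylformamide ≤2.5%. Organisms were pre-grown 24 h in broth, and 0.1 ml inoculum was added per 5 ml tube. Tubes were incubated at 37°C, 24 h for bacteria and 48 h for fungi. MIC was taken as the lowest concentration giving no turbidity.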

Candida albicans = assay: Antifungal activity against Candida albicans ATCC 2091 assessed as diameter of inhibition zone at 1 mg/ml after 48 hrs by cup diffusion method (reference value: 22 mm); details: ATCC 2091, 48 h, read-out: DIZ
Shigella flexneri [3] = assay: Antibacterial activity against Shigella flexneri ATCC 15391 assessed as diameter of inhibition zone at 1 mg/ml after 24 hrs by cup diffusion method (reference value: 17 mm); details: ATCC 15391, 24 h, read-out: DIZ
Staphylococcus aureus [4] = assay: Antibacterial activity against Staphylococcus aureus ATCC 6538P assessed as diameter of inhibition zone at 1 mg/ml after 24 hrs by cup diffusion method (reference value: 15 mm); details: read-out: DIZ
Pseudomonas aeruginosa = assay: Antibacterial activity against Pseudomonas aeruginosa ATCC 9027 assessed as diameter of inhibition zone at 1 mg/ml after 24 hrs by cup diffusion method (reference value: 16 mm); details: ATCC 9027, 24 h, read-out: DIZ
NCI/ADR-RES = assay: Cytotoxicity against human NCI/ADR-RES cells assessed as growth inhibition at 10 uM; details: read-out: GI
Method in brief: (§2)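 Single-dose screen on human tumour cell lines. Growth of treated cells is expressed as percent of untreated growth, plotted as a mean graph, and reported as percent growth inhibition.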

HCC 2998 = assay: Cytotoxicity against human HCC2998 cells assessed as growth inhibition at 10 uM; details: read-out: GI
Shigella flexneri [5] = assay: Antibacterial activity against Shigella flexneri ATCC 15391 after 24 hrs by two-fold serial dilution method relative to ofloxacin
Shigella flexneri [6] = assay: Antibacterial activity against Shigella flexneri ATCC 15391 after 24 hrs by two-fold serial dilution method; details: ATCC 15391, 24 h; method in brief: as §1
NCI-H23 = assay: Cytotoxicity against human NCI-H23 cells assessed as growth inhibition at 10 uM; details: read-out: GI; method in brief: as §2

## CSc1nc(-c2ccco2)c(C#N)c(=O)n1C
Staphylococcus aureus [1]
  Activity: 50%
Staphylococcus aureus [2]
  MIC: 125 µg/mL (≈ 506 µM)
Candida albicans
  zone of inhibition at 1000 µg/mL: 22 mm
Shigella flexneri [3]
  zone of inhibition at 1000 µg/mL: 17 mm
Staphylococcus aureus [4]
  zone of inhibition at 1000 µg/mL: 19 mm
Pseudomonas aeruginosa
  zone of inhibition at 1000 µg/mL: 17 mm
NCI/ADR-RES
  inhibition of growth at 10 µM: 48.8%
HCC 2998
  inhibition of growth at 10 µM: 98.4%

## Cn1c(NN)nc(-c2ccco2)c(C#N)c1=O
Shigella flexneri [5]
  Activity: 60%
Shigella flexneri [6]
  MIC: 125 µg/mL (≈ 541 µM)
Candida albicans
  zone of inhibition at 1000 µg/mL: 22 mm
Shigella flexneri [3]
  zone of inhibition at 1000 µg/mL: 20 mm
Staphylococcus aureus [4]
  zone of inhibition at 1000 µg/mL: 15 mm
Pseudomonas aeruginosa
  zone of inhibition at 1000 µg/mL: 16 mm
NCI/ADR-RES
  inhibition of growth at 10 µM: 55.9%
HCC 2998
  inhibition of growth at 10 µM: 84.4%
NCI-H23
  inhibition of growth at 10 µM: 54.7%
